Data: paper PMC7009771 (EFSA Journal, 2018)
In brackets after ≈: the same amount, converted by molar mass. Entries after “also recorded” stand apart in the source; their conditions may differ. Read-outs that look alike come from different tables or passages of the source.

Assays:
[1] = carcinogenic potential; ref EC SCCS, 2012, EFSA ANS Panel, 2017; cited from earlier work
[2] = tested on: bone marrow of Hsd:ICR (CD-1) mice; settings: cited from earlier work; for maximum tolerated dose (MTD): range-finder, oral gavage, ref BioReliance, 2014
bone marrow of CD-1 mice = settings: ref WIL Research (2013a), cited from earlier work
[3] = Nitrosation rate constant; settings: pH 3.4; estimated from kDMA by correction for the pKa difference
[4] = tested on: S. Typhimurium strains TA98, TA100, TA1535 and TA1537 and E. coli strain WP2 uvrA; settings: up to 5,000 μg/plate, ref BioReliance (2013a), cited from earlier work; for Bacterial reverse mutation result: plate incorporation, with and without metabolic activation
[5] = tested on: human peripheral blood lymphocytes (HPBL); settings: ref BioReliance (2013b), cited from earlier work; for Chromosome aberration result (structural aberrations): 4 + 16 h in the absence of S9-mix
[6] = tested on: human peripheral blood lymphocytes (HPBL); settings: ref Nucro-Technics (2013b), cited from earlier work; for relative cell growth (RCG) (test vs. solvent control) / relative mitotic index (RMI) (test vs. solvent control): 3-h exposure without S9-mix
[7] = tested on: Keratinocyte ARE-Reporter Cell Line KeratinoSens; settings: in vitro; ref IIVS, 2013; cited from earlier work
[8] = ref Senomyx, 2015, cited from earlier work
CD [Crl:CD(SD)] rats [9] = settings: 90 days, gavage, rats males and females; ref Charles River (2014); cited from earlier work
hERG ion channel = settings: 10 μM; ref AVIVA, 2012; cited from earlier work
CYP2C19 [10] = settings: human liver microsomes; ref Absorption Systems, 2013b; cited from earlier work
CD [Crl:CD(SD)] rats [11] = experiment: 90-day oral toxicity study in rats; format: in vivo
Summary of the method: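 Candidate substance given by oral gavage to CD rats of both sexes for 13 weeks at up to 100 mg/kg bw per day, with doses chosen from a 28-day dietary range-finder. Margin of safety derived from the 90-day NOAEL against APET exposure estimates: chronic 3.8 (adult) or 9.5 (child) µg/kg bw per day, and acute 0.076 mg/kg bw for a 3-year-old child.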

CYP2C19 [12] = settings: 10 μM (~ […]), pooled human liver microsomes; ref Absorption Systems, 2013a; cited from earlier work
[13] = heated for 24 h at 110°C; ref Senomyx, 2015; cited from earlier work
CD [Crl:CD(SD)] rats [14] = settings: 28 days, gavage, rats males and females; ref Charles River (2013); cited from earlier work
[15] = tested on: 67 receptor binding assays for G-protein coupled receptors (GPCRs), ion channels, nuclear receptors and transporters; settings: significant = ≥ 50% inhibition or stimulation; 67 assays; ref Ricerca, 2012; cited from earlier work
humans = settings: 112 subjects completed, ref Harrison Research Laboratories, 2014a,b; cited from earlier work
[16] = in vitro; ref CiToxLab, 2014; cited from earlier work
Balb/c 3T3 cells = settings: based on 3T3 NRU test; ref CeeTox, 2013; cited from earlier work
[17] = 24 h at 100°C, ref Senomyx, 2015, cited from earlier work
[18] = 3-h exposure with S9-mix, 1.3 μg/mL
[19] = 3-h exposure with S9-mix, 2.5 μg/mL
[20] = 3-h exposure with S9-mix, 5.0 μg/mL
[21] = 20-h exposure without S9, 23 μg/mL
[22] = 20-h exposure without S9, 39 μg/mL
[23] = 20-h exposure without S9, 65 μg/mL
[24] = 20-h exposure without S9, 110 μg/mL

CN(C)N=O [DMNA, dimethylnitrosamine]
BMDL10 [1]: 27 μg/kg bw per day

COS(C)(=O)=O [MMS, methyl methanesulfonate, reference compound]
frequency of MNPCEs, positive control ([2]; positive control, 40 mg/kg bw per day on days 2 and 3, ref BioReliance (2014)): statistically significant increases

O=P1(N(CCCl)CCCl)NCCCO1 (stereo not shown) [CP, Cyclophosphamide monohydrate, reference compound]
frequency of MNPCEs, positive control (bone marrow of CD-1 mice; positive control, 60 mg/kg bw per day): statistically significant increase

O=S(=O)(O)O.c1csc(CNc2cc[nH]n2)c1.c1csc(CNc2cc[nH]n2)c1 [S2312, hemisulfate salt of N‐(thiophen‐2‐ylmethyl)‐1H‐pyrazol‐3‐amine]
clinical signs observed ([2]; mice, 125-1,000 mg/kg bw per day, gavage, ref BioReliance (2014)): piloerection (at all dose levels), lethargy (at 500 and 1,000 mg/kg bw per day), prostration, irregular breathing and crusty eyes (at 1,000 mg/kg bw per day in female mice)
mortality ([2]; mice, any dose level up to 1,000 mg/kg bw per day, ref BioReliance (2014)): No mortality
maximum tolerated dose (MTD) ([2]; female mice): 1,000 mg/kg bw per day
maximum tolerated dose (MTD) ([2]; male mice): 500 mg/kg bw per day

c1csc(CNc2cc[nH]n2)c1 [M179, N‐(thiophen‐2‐ylmethyl)‐1H‐pyrazol‐3‐amine]
rate constant of nitrosation (kM179), estimated [3]: 0.0017 × 10^−4 M^−2s^−1

Cl.c1csc(CNc2cc[nH]n2)c1 [S1140, N‐(Thiophen‐2‐ylmethyl)‐1H‐pyrazol‐3‐amine, hydrochloride salt]
Bacterial reverse mutation result [4]: did not show mutagenicity
Bacterial reverse mutation result ([4]; hydrochloride salt (M179)): Negative ^a
precipitate / background lawn toxicity ([4]; two studies): Neither precipitate nor background lawn toxicity was observed in the two studies performed
Chromosome aberration result (structural aberrations) ([5]; hydrochloride salt (M179)): Positive ^e
Chromosome aberration result (structural aberrations) [5]: induced chromosomal aberrations
structural chromosomal aberrations ([5]; 4 + 16 h treatment in the presence of S9-mix, 100-1,840 μg/mL): No statistically significant or concentration‐related increases in structural chromosomal aberrations
polyploidy ([5]; any of the treatment conditions): No statistically significant or concentration‐related increases in polyploidy

Cc1ccc(OCC(=O)N(Cc2cccs2)c2ccn[nH]2)cc1 [FL‐no: 16.133, 2‐(4‐methylphenoxy)‐N‐(1H‐pyrazol‐3‐yl)‐N‐(thiophen‐2‐ylmethyl)acetamide]
relative cell growth (RCG) [6, 18]: 109%
relative mitotic index (RMI) [6, 18]: 61%
relative cell growth (RCG) [6, 19]: 100%
relative mitotic index (RMI) [6, 19]: 55%
relative cell growth (RCG) [6, 20]: 121%
relative mitotic index (RMI) [6, 20]: 45%
relative cell growth (RCG) ([6]; 3-h exposure with S9-mix, 10 μg/mL): 130%
relative cell growth (RCG) ([6]; 3-h exposure with S9-mix, 20 μg/mL): 97%
relative cell growth (RCG) ([6]; 3-h exposure with S9-mix, 40 μg/mL): 84%
relative cell growth (RCG) ([6]; 3-h exposure with S9-mix, 80 μg/mL): 60%
relative cell growth (RCG) ([6]; 3-h exposure with S9-mix, 160 μg/mL): 11%
relative cell growth (RCG) (test vs. solvent control) ([6]; 35 μg/mL): 108%
relative mitotic index (RMI) (test vs. solvent control) ([6]; 35 μg/mL): 102%
relative cell growth (RCG) (test vs. solvent control) ([6]; 58 μg/mL): 93%
relative mitotic index (RMI) (test vs. solvent control) ([6]; 58 μg/mL): 88%
relative cell growth (RCG) (test vs. solvent control) ([6]; 97 μg/mL): 98%
relative mitotic index (RMI) (test vs. solvent control) ([6]; 97 μg/mL): 110%
relative cell growth (RCG) (test vs. solvent control) ([6]; 160 μg/mL): 60%
relative mitotic index (RMI) (test vs. solvent control) ([6]; 160 μg/mL): 48%
relative cell growth (RCG) (test vs. solvent control) ([6]; 270 μg/mL): 18%
relative cell growth (RCG) [6, 21]: 100%
relative mitotic index (RMI) [6, 21]: 106%
relative cell growth (RCG) [6, 22]: 97%
relative mitotic index (RMI) [6, 22]: 82%
relative cell growth (RCG) [6, 23]: 60%
relative mitotic index (RMI) [6, 23]: 57%
relative cell growth (RCG) [6, 24]: 56%
relative mitotic index (RMI) [6, 24]: 0%
relative cell growth (RCG) ([6]; 20-h exposure without S9, 180 μg/mL): 19%
skin sensitisation potential, KeratinoSens Assay [7]: may exhibit a skin sensitisation potential
Solubility in ethanol ([8]; 95% ethanol): > 308 mM
Solubility in water ([8]; pH = 7): 0.12 mM (≈ 0.0393 mg/mL)
Solubility in triacetine [8]: 40.47 mM (≈ 13.3 mg/mL)
ratio PCEs/TE (bone marrow toxicity) vs vehicle control (bone marrow of CD-1 mice; CD-1 mice, 1,000-2,000 mg/kg bw per day): No decrease
Micronucleus assay result (incidence of MNPCEs) (bone marrow of CD-1 mice; CD-1 mice, gavage, 1,000, 1,500 and 2,000 mg/kg bw per day, three consecutive days): No statistically significant increases; also recorded: Negative
clinical signs of toxicity (bone marrow of CD-1 mice; CD-1 mice, gavage, up to 2,000 mg/kg bw per day): No clinical signs of toxicity
Result: NOEL (CD [Crl:CD(SD)] rats [9]): NOEL: ≥ 100 mg/kg bw per day
inhibition of hERG ion channel current (hERG ion channel): < 10%
time-dependent inhibition of CYP2C19 (CYP2C19 [10]): No evidence of time‐dependent CYP inhibition
Margin of safety (CD [Crl:CD(SD)] rats [11]; Adult, 90-day NOAEL 100 mg/kg bw per day vs chronic APET 3.8 μg/kg bw per day): 26,300
Margin of safety (CD [Crl:CD(SD)] rats [11]; Child, 90-day NOAEL 100 mg/kg bw per day vs chronic APET 9.5 μg/kg bw per day): 10,500
MoE, acute exposure (CD [Crl:CD(SD)] rats [11]; children, 90-day NOAEL vs maximum acute dietary exposure about 0.08 mg/kg bw): more than 1,000
CYP2C19 inhibition (CYP2C19 [12]): significant inhibition
Dry powder stability [13]: stable
Result: NOEL (CD [Crl:CD(SD)] rats [14]): NOEL: ≥ 100 mg/kg bw per day
responses in lead profiling receptor screen [15]: No significant responses
skin sensitisation, HRIPT result (humans): negative result
skin sensitisation potential, DPRA [16]: may exhibit a skin sensitisation potential
phototoxic potential (Panel conclusion) (Balb/c 3T3 cells): does not anticipate that [FL‐no: 16.133] has a phototoxic potential
percentage remaining ([17]; aqueous citric buffer pH 2.8): 90.1%
percentage remaining ([17]; aqueous citric buffer pH 4.0): 97.2%
percentage remaining ([17]; phosphoric acid buffer pH 7.1): 83.5%
